Data set [1] in a line: folding enthalpy; higher = less favourable; fluorescence melt of hairpins on a sequencing array, two-state fit. The note with it: sodium 0.088 M. The method, boiled down: (§1)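 Hairpins were imaged by Cy3 fluorescence on a sequenced MiSeq flow cell with annealed Cy3 and quencher oligos, in 50 mM Na-HEPES pH 8.0, 25 mM NaCl, in 2.5 °C steps up to 60 °C. Bootstrapped two-state fits of normalised signals gave melting temperature and folding enthalpy. Four replicates were combined by inverse variance, and fitted temperatures were raised by 9.35 °C to match UV melts.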

Data set [2] is described as follows: melting temperature; fluorescence melt of hairpins on a sequencing array, two-state fit, raised by 9.35 °C to match UV melts. To be noted: sodium 0.088 M. The method, boiled down:
as §1

For GATCACCAGGTGATC ((((((...)))))), the folding enthalpy in data set [1] is -26.5 kcal/mol. Further, in data set [2], the Tm was 54.8 °C.

Turning to GCATAACGAAAGTTTTGC (((.(((....))).))), the folding enthalpy in data set [1] is -30.7 kcal/mol. Also, the Tm in data set [2] is 48.8 °C.

As to GTTAGCGAAAGCTACAAC ((((((....)))..))), the folding enthalpy in data set [1] is -8.63 kcal/mol. Moreover, the Tm in data set [2] was found to be 30.4 °C.

On to GATCTATATTAGATC ((((((...)))))), for which, in data set [1], the folding enthalpy was -26.1 kcal/mol. In addition, the Tm in data set [2] amounted to 40.9 °C.

For GATAGCGGAAACGTTGTC ((.(.((....)).).)), the folding enthalpy in data set [1] is -16.1 kcal/mol. In addition, the Tm in data set [2] turned out to be 27.5 °C.

As to GCAGTCGAAAGACAGTGC ((((((....)))..))), the folding enthalpy in data set [1] is -18.4 kcal/mol. For the same sequence, in data set [2], the Tm came to 45.1 °C.

Regarding GCCAAGCGAAAGCATGGC ((((.((....)).)))), in data set [1], the folding enthalpy is -34.9 kcal/mol. Moreover, in data set [2], the Tm was determined as 67 °C.

As for GCTTTGCGAAAGCACGGC ((..(((....)))..)), the folding enthalpy in data set [1] was -16.6 kcal/mol. Further, the Tm in data set [2] is 41.7 °C.

With GTGTTCGAAAGAACCAC ((((((....))).))), the folding enthalpy in data set [1] is -13.3 kcal/mol. Also, in data set [2], the Tm came out at 43.5 °C.

Take GCAATATCGAAAGATTGC (((..(((....)))))): the folding enthalpy in data set [1] was -25.5 kcal/mol. In addition, the Tm in data set [2] worked out at 39.5 °C.

As to GATCCGTCGACGGATC ((((((....)))))), the folding enthalpy in data set [1] was -48.8 kcal/mol. Besides, the Tm in data set [2] was found to be 61.9 °C.

As for GTGTTGGGAAACTAACAC (((((.(....).))))), the folding enthalpy in data set [1] is -36.4 kcal/mol. Moreover, the Tm in data set [2] was found to be 46.7 °C.

On to GCGTGGGGAAACTCGCGC (((.(.(....).).))), for which the folding enthalpy in data set [1] was -35.6 kcal/mol. Moreover, in data set [2], the Tm amounted to 54 °C.

GCCAGCGAAAGCTTGGGC ((((((....)))..))): in data set [1], the folding enthalpy is -26.7 kcal/mol. For the same sequence, in data set [2], the Tm amounted to 52.5 °C.

Take GATCCCAATGGGATC ((((((...)))))): the folding enthalpy in data set [1] was -32.5 kcal/mol. For the same sequence, the Tm in data set [2] was 60.6 °C.

As to GCGATTGAAAAATCGC ((((((....)))))), in data set [1], the folding enthalpy is -40.7 kcal/mol. The Tm in data set [2] amounted to 64.8 °C.

As for GATCATGCATATGATC ((((((....)))))), the folding enthalpy in data set [1] was -55.8 kcal/mol. The Tm in data set [2] amounted to 55.4 °C.

As to GACGTACGAAAGTAGGTC (((.(((....))).))), the folding enthalpy in data set [1] is -38.5 kcal/mol. Further, in data set [2], the Tm turned out to be 52.6 °C.

Consider GGGCTGGGAAACCGGCTC (.((.((....)).)).), for which the folding enthalpy in data set [1] is -19.7 kcal/mol. In data set [2], the Tm is 49.1 °C.

As to GATCGTCTCAACGATC ((((((....)))))), the folding enthalpy in data set [1] is -41.6 kcal/mol. Besides, the Tm in data set [2] was 57.6 °C.

With GATCAAGGATTTGATC ((((((....)))))), in data set [1], the folding enthalpy is -29.8 kcal/mol. Further, in data set [2], the Tm is 49.1 °C.

As to GCGATCCTCGC ((((...)))), the folding enthalpy in data set [1] is -20.9 kcal/mol. For the same sequence, the Tm in data set [2] was found to be 50.3 °C.

Consider GATCCCCGGTGGGATC ((((((....)))))), for which, in data set [1], the folding enthalpy is -37.5 kcal/mol. Further, in data set [2], the Tm is 57.7 °C.

As to GCGGCGCGAAAGCGATGC ((..(((....)))..)), in data set [1], the folding enthalpy was -38.6 kcal/mol. The Tm in data set [2] worked out at 69.1 °C.

Take GCGAGGCTCGC ((((...)))): the folding enthalpy in data set [1] was -28.5 kcal/mol. The Tm in data set [2] is 52.8 °C.

GAGGTTGGAAACGACTTC ((.((.(....).)).)): the folding enthalpy in data set [1] was -24.9 kcal/mol. Also, the Tm in data set [2] was 35.2 °C.

Regarding GGTTTAGGAAACTAGACC (((.(((....))).))), the folding enthalpy in data set [1] is -30.2 kcal/mol. Besides, the Tm in data set [2] was determined as 37.5 °C.

Consider GATCTGGGTTCAGATC ((((((....)))))), for which the folding enthalpy in data set [1] is -43.3 kcal/mol. Besides, in data set [2], the Tm was found to be 49.4 °C.

In the case of GGTTTCCGAAAGGATACC (((.(((....))).))), the folding enthalpy in data set [1] is -36.7 kcal/mol. Besides, the Tm in data set [2] is 50.5 °C.

With GCGGCACCCGC ((((...)))), the folding enthalpy in data set [1] is -21.9 kcal/mol. The Tm in data set [2] came out at 56.4 °C.

Consider GATCTTTGCCAAGATC ((((((....)))))), for which the folding enthalpy in data set [1] is -29.7 kcal/mol. For the same sequence, in data set [2], the Tm worked out at 42.5 °C.

Values taken from the array DNA melting data of Ke et al. (doi:10.1101/2024.01.08.574731).
